{"source": "ChEMBL document CHEMBL3044571", "about": "“Identification of novel inhibitors of 1-aminocyclopropane-1-carboxylic acid synthase by chemical screening in Arabidopsis thaliana” (J Biol Chem, 2010)", "note": "Active and inactive are the calls of the source. The rule behind the calls is not given here.", "data": [{"target": "T1, 1-aminocyclopropane-1-carboxylate synthase 5 (Arabidopsis thaliana, UniProt Q37001)", "T1 sequence (Q37001 whole entry)": "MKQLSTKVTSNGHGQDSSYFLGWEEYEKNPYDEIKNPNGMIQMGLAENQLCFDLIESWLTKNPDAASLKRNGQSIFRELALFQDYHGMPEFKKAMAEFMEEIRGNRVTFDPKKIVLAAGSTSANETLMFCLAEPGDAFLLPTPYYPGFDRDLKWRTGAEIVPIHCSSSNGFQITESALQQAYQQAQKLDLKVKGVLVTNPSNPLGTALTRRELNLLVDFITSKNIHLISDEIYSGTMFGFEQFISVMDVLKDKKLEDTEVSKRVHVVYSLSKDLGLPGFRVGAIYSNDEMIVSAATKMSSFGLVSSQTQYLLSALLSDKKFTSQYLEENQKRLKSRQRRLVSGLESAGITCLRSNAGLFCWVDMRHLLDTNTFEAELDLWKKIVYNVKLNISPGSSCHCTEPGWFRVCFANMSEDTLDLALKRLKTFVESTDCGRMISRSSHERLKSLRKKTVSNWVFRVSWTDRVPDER", "assay": "Uncompetitive inhibition of Arabidopsis thaliana recombinant ACS5 expressed in Escherichia coli (BL21) assessed as oxidation of ACC to ethylene by Lineweaver-Burk plot analysis", "conditions": "not given", "units": {"Ki": "nM"}, "values": [{"smiles": "COc1ccc(C2CC(=O)c3cnc(Nc4ccccc4)nc3C2)cc1", "note": "(centres undefined)", "Ki": 23}, {"smiles": "NCCO/C=C/C(N)C(=O)O", "note": "(centres undefined) [AMINOETHOXYVINYLGLYCINE]", "Ki": 15}]}, {"system": "Arabidopsis thaliana", "assay": "Inhibition of triple response phenotype in Arabidopsis thaliana seedlings expressing 35S::EIN3 by measuring hypocotyl elongation up to 50 uM 3 days after germination in dark", "assay_type": "functional, organism-based", "conditions": "not given", "values": [{"smiles": "COc1ccc(C2CC(=O)c3cnc(Nc4ccccc4)nc3C2)cc1", "note": "(centres undefined)", "inhibition": "inactive"}, {"smiles": "Cc1ccc(C2CC(=O)c3cnc(NC4CCCC4)nc3C2)cc1", "note": "(centres undefined)", "inhibition": "inactive"}, {"smiles": "CC1(C)CC(=O)c2cnc(NC3CCCC3)nc2C1", "inhibition": "inactive"}]}, {"system": "Arabidopsis thaliana", "assay": "Inhibition of ethylene biosynthesis in Arabidopsis thaliana eto1-4 expressing 5 x EBS::LUC assessed as decrease ethylene level at 10 uM 3 days after germination in dark", "assay_type": "functional, organism-based", "conditions": "not given", "values": [{"smiles": "COc1ccc(C2CC(=O)c3cnc(Nc4ccccc4)nc3C2)cc1", "note": "(centres undefined)", "inhibition": "Active"}, {"smiles": "Cc1ccc(C2CC(=O)c3cnc(NC4CCCC4)nc3C2)cc1", "note": "(centres undefined)", "inhibition": "Active"}, {"smiles": "CC1(C)CC(=O)c2cnc(NC3CCCC3)nc2C1", "inhibition": "Active"}]}, {"system": "Arabidopsis thaliana", "assay": "Inhibition of triple response phenotype in Arabidopsis thaliana seedlings expressing 35S::EIN3 by measuring hypocotyl elongation at 10 uM 3 days after germination in dark", "assay_type": "functional, organism-based", "conditions": "not given", "values": [{"smiles": "COc1ccc(C2CC(=O)c3cnc(Nc4ccccc4)nc3C2)cc1", "note": "(centres undefined)", "inhibition": "inactive"}, {"smiles": "Cc1ccc(C2CC(=O)c3cnc(NC4CCCC4)nc3C2)cc1", "note": "(centres undefined)", "inhibition": "inactive"}, {"smiles": "CC1(C)CC(=O)c2cnc(NC3CCCC3)nc2C1", "inhibition": "inactive"}]}, {"system": "Arabidopsis thaliana", "assay": "Inhibition of triple response phenotype in Arabidopsis thaliana seedlings expressing eto1-4 mutant and 5 x EBS::LUC by measuring hypocotyl elongation at 1 to 5 uM 3 days after germination in dark", "assay_type": "functional, organism-based", "conditions": "not given", "in_short": "(§1)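 Etiolated eto1-4 seedlings grown 3 days in the dark at 22°C on 0.5xMS agar containing graded compound, STS or AVG, with DMSO control. Seeds bleach-sterilized and stratified 3–4 days at 4°C beforehand. Hypocotyl length measured from stereomicroscope images; means of n ≥30 seedlings.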", "values": [{"smiles": "NCCO/C=C/C(N)C(=O)O", "note": "(centres undefined) [AMINOETHOXYVINYLGLYCINE]", "inhibition": "Active"}]}, {"system": "Arabidopsis thaliana", "assay": "Inhibition of triple response phenotype in Arabidopsis thaliana seedlings expressing ctr1-1 mutant by measuring hypocotyl elongation up to 50 uM 3 days after germination in dark", "assay_type": "functional, organism-based", "conditions": "not given", "values": [{"smiles": "COc1ccc(C2CC(=O)c3cnc(Nc4ccccc4)nc3C2)cc1", "note": "(centres undefined)", "inhibition": "inactive"}, {"smiles": "Cc1ccc(C2CC(=O)c3cnc(NC4CCCC4)nc3C2)cc1", "note": "(centres undefined)", "inhibition": "inactive"}, {"smiles": "CC1(C)CC(=O)c2cnc(NC3CCCC3)nc2C1", "inhibition": "inactive"}]}, {"system": "Arabidopsis thaliana", "assay": "Inhibition of triple response phenotype in Arabidopsis thaliana seedlings expressing eto1-4 mutant by measuring hypocotyl elongation up to 50 uM 3 days after germination in dark", "assay_type": "functional, organism-based", "conditions": "not given", "values": [{"smiles": "COc1ccc(C2CC(=O)c3cnc(Nc4ccccc4)nc3C2)cc1", "note": "(centres undefined)", "inhibition": "Active"}, {"smiles": "Cc1ccc(C2CC(=O)c3cnc(NC4CCCC4)nc3C2)cc1", "note": "(centres undefined)", "inhibition": "Active"}, {"smiles": "CC1(C)CC(=O)c2cnc(NC3CCCC3)nc2C1", "inhibition": "Active"}]}, {"system": "Arabidopsis thaliana", "assay": "Inhibition of triple response phenotype in Arabidopsis thaliana seedlings expressing eto2-1 mutant by measuring hypocotyl elongation at 10 to 30 uM 3 days after germination in dark", "assay_type": "functional, organism-based", "conditions": "not given", "values": [{"smiles": "COc1ccc(C2CC(=O)c3cnc(Nc4ccccc4)nc3C2)cc1", "note": "(centres undefined)", "inhibition": "Active"}, {"smiles": "Cc1ccc(C2CC(=O)c3cnc(NC4CCCC4)nc3C2)cc1", "note": "(centres undefined)", "inhibition": "Active"}, {"smiles": "CC1(C)CC(=O)c2cnc(NC3CCCC3)nc2C1", "inhibition": "Active"}, {"smiles": "NCCO/C=C/C(N)C(=O)O", "note": "(centres undefined) [AMINOETHOXYVINYLGLYCINE]", "inhibition": "Active"}]}, {"target": "T1, 1-aminocyclopropane-1-carboxylate synthase 5", "assay": "Inhibition of Arabidopsis thaliana recombinant ACS5 expressed in Escherichia coli (BL21) assessed as oxidation of ACC to ethylene preincubated for 30 min measured after 10 min by gas chromatography", "conditions": "not given", "in_short": "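His-tagged recombinant ACS5 expressed in E. coli (IPTG induction, 16°C, 18 h) and purified on a HisTrap column. Enzyme (1 μg) in 2 ml buffer A (pH 8.0) with 10 μM PLP and 250 μM SAM, plus graded compound or DMSO, for 30 min at 25°C. Stopped with HgCl2 and NaOH:bleach, which oxidize ACC to ethylene, quantified by GC against an ACC standard curve. Duplicate, repeated ≥3 times.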", "units": {"IC50": "nM"}, "values": [{"smiles": "CC1(C)CC(=O)c2cnc(NC3CCCC3)nc2C1", "IC50": 7900}, {"smiles": "NCCO/C=C/C(N)C(=O)O", "note": "(centres undefined) [AMINOETHOXYVINYLGLYCINE]", "IC50": 700}]}, {"system": "Arabidopsis thaliana", "assay": "(§2) Inhibition of triple response phenotype in Arabidopsis thaliana seedlings expressing eto1-4 mutant by measuring hypocotyl elongation at 10 uM 3 days after germination in dark", "assay_type": "functional", "conditions": "72 h", "units": {"inhibition at 10 µM": "%"}, "values": [{"smiles": "COc1ccc(C2CC(=O)c3cnc(Nc4ccccc4)nc3C2)cc1", "note": "(centres undefined)", "inhibition at 10 µM": 77}, {"smiles": "Cc1ccc(C2CC(=O)c3cnc(NC4CCCC4)nc3C2)cc1", "note": "(centres undefined)", "inhibition at 10 µM": 66}, {"smiles": "CC1(C)CC(=O)c2cnc(Nc3ccccc3)nc2C1", "inhibition at 10 µM": 29}, {"smiles": "CC1CC(=O)c2cnc(Nc3ccccc3)nc2C1", "note": "(centres undefined)", "inhibition at 10 µM": 28}, {"smiles": "O=C1CC(c2ccccc2Cl)Cc2nc(NC3CCCC3)ncc21", "note": "(centres undefined)", "inhibition at 10 µM": 54}, {"smiles": "CC1(C)CC(=O)c2cnc(NC3CCCC3)nc2C1", "inhibition at 10 µM": 55}, {"smiles": "NCCO/C=C/C(N)C(=O)O", "note": "(centres undefined) [AMINOETHOXYVINYLGLYCINE]", "inhibition at 10 µM": 100}, {"smiles": "CCCCNc1ncc2c(n1)CC(c1ccccc1)CC2=O", "note": "(centres undefined)", "inhibition at 10 µM": 43}]}, {"system": "Arabidopsis thaliana", "assay": "as §2", "assay_type": "functional", "conditions": "72 h, tested as the Ag salt or complex", "units": {"inhibition at 10 µM": "%"}, "values": [{"smiles": "O=S(O)(O)=S", "note": "[SILVER THIOSULFATE]", "inhibition at 10 µM": 84}]}, {"system": "Arabidopsis thaliana", "assay": "Inhibition of ethylene biosynthesis in Arabidopsis thaliana eto1-4 expressing 5 x EBS::LUC assessed as decrease ethylene level at 10 uM 3 days after germination in dark relative to aminoethoxyvinylglycine", "assay_type": "functional", "conditions": "72 h", "units": {"inhibition at 10 µM": "%"}, "values": [{"smiles": "CC1(C)CC(=O)c2cnc(NCc3ccccc3)nc2C1", "inhibition at 10 µM": 45}, {"smiles": "COc1ccc(C2CC(=O)c3cnc(Nc4ccccc4)nc3C2)cc1", "note": "(centres undefined)", "inhibition at 10 µM": 93}, {"smiles": "Cc1ccc(C2CC(=O)c3cnc(NC4CCCC4)nc3C2)cc1", "note": "(centres undefined)", "inhibition at 10 µM": 87}, {"smiles": "Cc1nc(Nc2ccccc2)nc2c1C(=O)CC(C)(C)C2", "inhibition at 10 µM": 67}, {"smiles": "CC1(C)CC(=O)c2cnc(Nc3ccccc3)nc2C1", "inhibition at 10 µM": 77}, {"smiles": "CC1CC(=O)c2cnc(Nc3ccccc3)nc2C1", "note": "(centres undefined)", "inhibition at 10 µM": 82}, {"smiles": "O=C1CC(c2ccccc2Cl)Cc2nc(NC3CCCC3)ncc21", "note": "(centres undefined)", "inhibition at 10 µM": 91}, {"smiles": "CC1(C)CC(=O)c2cnc(NCc3ccc(F)cc3)nc2C1", "inhibition at 10 µM": 69}, {"smiles": "CC1CC(=O)c2cnc(NCc3ccccc3)nc2C1", "note": "(centres undefined)", "inhibition at 10 µM": 54}, {"smiles": "CC1(C)CC(=O)c2cnc(NC3CCCC3)nc2C1", "inhibition at 10 µM": 87}, {"smiles": "CC1(C)CC(=O)c2cnc(Nc3ccc(F)cc3)nc2C1", "inhibition at 10 µM": 36}, {"smiles": "CCCCc1nc(N)nc2c1C(=O)CC(C)(C)C2", "inhibition at 10 µM": 22}, {"smiles": "Cc1nc(Nc2ccc(F)cc2)nc2c1C(=O)CC(C)(C)C2", "inhibition at 10 µM": 9}, {"smiles": "CCCCNc1ncc2c(n1)CC(c1ccccc1)CC2=O", "note": "(centres undefined)", "inhibition at 10 µM": 92}]}, {"system": "Arabidopsis thaliana", "assay": "Inhibition of triple response phenotype in Arabidopsis thaliana seedlings expressing eto1-4 mutant and 5 x EBS::LUC by measuring hypocotyl elongation at 0.1 to 1 uM 3 days after germination in dark", "assay_type": "functional, organism-based", "conditions": "not given", "in_short": "as §1", "values": [{"smiles": "COc1ccc(C2CC(=O)c3cnc(Nc4ccccc4)nc3C2)cc1", "note": "(centres undefined)", "inhibition": "Active"}, {"smiles": "Cc1ccc(C2CC(=O)c3cnc(NC4CCCC4)nc3C2)cc1", "note": "(centres undefined)", "inhibition": "Active"}]}, {"system": "Arabidopsis thaliana", "assay": "Inhibition of triple response phenotype in Arabidopsis thaliana seedlings expressing eto1-4 mutant and 5 x EBS::LUC by measuring hypocotyl elongation at >5 uM 3 days after germination in dark", "assay_type": "functional, organism-based", "conditions": "not given", "in_short": "as §1", "values": [{"smiles": "COc1ccc(C2CC(=O)c3cnc(Nc4ccccc4)nc3C2)cc1", "note": "(centres undefined)", "inhibition": "Active"}, {"smiles": "Cc1ccc(C2CC(=O)c3cnc(NC4CCCC4)nc3C2)cc1", "note": "(centres undefined)", "inhibition": "Active"}]}, {"system": "Arabidopsis thaliana", "assay": "Inhibition of triple response phenotype in Arabidopsis thaliana seedlings expressing ctr1-1 mutant by measuring hypocotyl elongation at 10 uM 3 days after germination in dark", "assay_type": "functional, organism-based", "conditions": "not given", "values": [{"smiles": "COc1ccc(C2CC(=O)c3cnc(Nc4ccccc4)nc3C2)cc1", "note": "(centres undefined)", "inhibition": "inactive"}, {"smiles": "Cc1ccc(C2CC(=O)c3cnc(NC4CCCC4)nc3C2)cc1", "note": "(centres undefined)", "inhibition": "inactive"}, {"smiles": "CC1(C)CC(=O)c2cnc(NC3CCCC3)nc2C1", "inhibition": "inactive"}]}]}
